# A selection: hits, their analogues and other compounds. The true share with any hit is near 1.9%.
# EphB4 ephrin blk – EphB4-ephrin-B2 interaction antagonism; inhibition, % at 7 µM; EphB4 LBD / TNYL-RAW-Alexa532 peptide, fluorescence polarization; hit rate 0.15% among 97,000;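 active means inhibition above the screen-wide mean inhibition plus 3 SD, cut at about 15% in these data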;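 further: 0% = DMSO wells and 100% = excess unlabeled TNYL-RAW peptide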
# Target sequence (P54760 whole entry, looked up, the tested form may be a part): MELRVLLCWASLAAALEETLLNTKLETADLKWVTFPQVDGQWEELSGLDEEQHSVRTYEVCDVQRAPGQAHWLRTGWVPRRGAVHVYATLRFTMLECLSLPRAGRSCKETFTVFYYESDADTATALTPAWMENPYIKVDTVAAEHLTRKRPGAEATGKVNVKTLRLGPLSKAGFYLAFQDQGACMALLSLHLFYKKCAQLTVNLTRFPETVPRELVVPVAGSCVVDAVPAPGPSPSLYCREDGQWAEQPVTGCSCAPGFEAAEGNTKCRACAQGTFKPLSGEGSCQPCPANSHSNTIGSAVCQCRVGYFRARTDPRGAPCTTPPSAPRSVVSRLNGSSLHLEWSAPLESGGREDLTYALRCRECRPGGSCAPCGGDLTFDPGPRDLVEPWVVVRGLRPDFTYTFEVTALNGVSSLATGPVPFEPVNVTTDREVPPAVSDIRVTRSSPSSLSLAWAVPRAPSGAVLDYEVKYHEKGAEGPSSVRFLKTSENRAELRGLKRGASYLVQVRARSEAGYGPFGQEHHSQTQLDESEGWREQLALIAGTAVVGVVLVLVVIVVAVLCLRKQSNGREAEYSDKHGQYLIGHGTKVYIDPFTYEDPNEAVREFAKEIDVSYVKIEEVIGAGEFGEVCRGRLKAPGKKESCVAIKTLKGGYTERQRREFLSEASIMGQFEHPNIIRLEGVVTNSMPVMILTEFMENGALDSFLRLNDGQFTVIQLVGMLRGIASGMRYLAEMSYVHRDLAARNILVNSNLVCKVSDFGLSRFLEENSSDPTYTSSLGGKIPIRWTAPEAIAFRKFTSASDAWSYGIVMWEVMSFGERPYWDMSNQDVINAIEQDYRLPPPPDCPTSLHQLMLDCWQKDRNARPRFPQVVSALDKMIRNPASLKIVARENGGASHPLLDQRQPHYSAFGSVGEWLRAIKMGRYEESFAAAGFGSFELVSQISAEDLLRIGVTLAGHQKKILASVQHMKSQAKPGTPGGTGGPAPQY
# PTPN22 act – LYP (human) phosphatase activation. activation, % at 2 µM. AID 697. recombinant LYP, DiFMUP fluorescence; 0 = plate median, 100 = signal doubled. Q9Y2R2. hit rate 0.11% among 96,000;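 active means activation at 2 µM above a set limit, the mean plus 5 SD, cut at about 37% in these data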
# LYP inh 2 – blocks human PTPN22 phosphatase activity | Q9Y2R2 | recombinant LYP catalytic domain, DiFMUP fluorescence | inhibition, % at 2 µM | hit rate 0.21% among 96,000 | AID 640;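 active means inhibition at 2 µM at or above a set limit, the screen mean plus 3 SD, cut at about 24% in these data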;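 further: 0% = DMSO with enzyme and 100% = enzyme fully blocked by orthovanadate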
# Rev-RRE block – HIV Rev-RRE protein-RNA interaction inhibition. hit rate 0.79% among 97,000. inhibition, % at 8 µM. Rev peptide-RRE RNA binding, FRET;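 active means inhibition above the screen-wide mean plus 3 SD, cut at about 35% in these data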;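 further: 0% = median DMSO wells and 100% = median Neomycin B control wells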
#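 System: Cy5-labelled duplex RRE RNA binding fluorescein-labelled HIV Rev peptide; Signal: fluorescein-to-Cy5 FRET, 480 nm excitation; Also added: labelled Rev peptide; Compound: one concentration, 8 µM nominal; Buffer or medium: HEPES pH 7.5 salt buffer with EDTA; Read-out: % inhibition of FRET ratio versus controls; Schedule: 5 min preincubation and 15 min binding, 25 °C.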
# FAK inh – FAK (human) kinase inhibition; Q05397; biochemical FAK kinase activity assay; inhibition, %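 (tested at 7 µM)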; hit rate 0.84% among 97,000; AID 727; in the data active means inhibition above about 19%;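 further: 0% = DMSO and 100% = reference compound high control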
# Active calls of the source: *; [ ] = remark or other dose.
SMILES,EphB4 ephrin blk,PTPN22 act,LYP inh 2,Rev-RRE block,FAK inh
CCOc1ccc(C(=O)Nc2ccc(N3CCCC3)cc2)cc1,-10,2,1,8,17
CNC(=S)NNC(=O)c1cccn(Cc2ccc(Cl)c(Cl)c2)c1=O,-7,-69,69*,3,2
Cc1ccc2nc3sc(C(=O)N4CCOCC4)c(N)c3cc2c1,7,12,-12,11,1
COc1ccc(NCc2cc3cc(OC)ccc3[nH]c2=O)cc1,4,-1,-2,15,10
COc1ccc(N2CCCCn3c2nc2c3c(=O)n(C)c(=O)n2C)cc1,-2,6,-7,-3,-1
CC1(C)Oc2ccc3ccc(=O)oc3c2-c2cn[nH]c21,-9,11,-12,2,24*
Cc1cccc(S(=O)(=O)Nc2ccc(C)c3c2OC(C)(C)C3)c1,-1,0,-3,12,2
Cn1c(N)c(C#N)c2c(c1=S)CSC(C)(C)C2,-11,-6,5,40*,-6
CCOc1cc(S(=O)(=O)N2CCCCCC2)ccc1F,9,-4,3,12,1
O=C(Nc1ccc2c(c1)OCCO2)C1CCN(S(=O)(=O)c2cccc3nsnc23)CC1,0,3,-5,0,-4
O=C(c1ccccc1)c1cnc(-c2ccc(Cl)cc2)s1,-7,-2,3,3,-1
Cc1ccc(C(=O)C[n+]2cccc3ccccc32)cc1,-4,-22,24,34,2
CCOc1cc(-c2cc(-c3ccc(N)cc3)nc(N)c2C#N)ccc1O,4,-5,6,8,0
CCOC(=O)c1c(NC(=S)Nc2ccccc2)sc2c1CCN(CC)C2,-5,7,-2,121*[fluorescence artefact?],10
O=C(CSc1nnc(-c2ccc(Cl)s2)o1)N1CCCc2ccccc21,3,-24,24*,11,2
Cc1ccccc1NC(=O)CCC(=O)OCCCC(F)(F)C(F)(F)F,-3,8,-9,2,-2
Cc1cc(C)nc(-n2c(Nc3ccccc3)cc(=O)c3c(C)n(-c4ccccc4)c(=O)nc32)n1,-4,3,-1,-1,-1
Cc1cccc(NC(=O)CSc2nnc(-c3ccc(S(=O)(=O)N4CCCC4)cc3)o2)c1,17*,9,-10,4,-1
C=CCNc1ncnc2c1[nH]c1ccc(C)cc12,8,2,-3,7,25*
Cc1cc(=O)[nH]c(SCC(=O)Nc2ccc(C(=O)O)cc2)n1,1,2,-1,10,2
CSCC[C@H](Nc1ncnc2sc(C)c(C)c12)C(=O)O,-2,4,-5,-1,-1
O=C1/C(=C/c2ccc(N3CCOCC3)o2)SC(=Nc2ccccc2)N1CCc1c[nH]c2ccccc12,3,-4,8,136*[fluorescence artefact?],2
COc1cc2cc3c(N)c(C(=O)Nc4sc(C)c(C)c4C#N)sc3nc2cc1OC,-7,13,-10,100*[fluorescence artefact?],2
C=CCNC(=S)NNC(=O)c1cccn(Cc2ccc(Cl)c(Cl)c2)c1=O,-4,-25,28*,-5,-4
COc1ccccc1N=c1oc2cc(O)ccc2cc1C(N)=O,1,-3,0,63*,7
SMILES,EphB4 ephrin blk,PTPN22 act,LYP inh 2,Rev-RRE block,FAK inh
CCOc1ccc(N2C(=O)CN=C2Nc2ccccc2F)cc1,6,-9,10,8,-3
COc1cccc(C2=CC(c3ccc(C)cc3)n3ncnc3N2)c1 (configuration not stated),3,-1,-2,49*,5
Cc1cc2c(c(=O)o1)C1(C(=O)N(CC(=O)O)c3ccccc31)C(C#N)=C(N)O2 (configuration not stated),-2,0,-2,49*,1
N#C/C(=C\c1cc(Cl)cc(Cl)c1O)C(=O)NC1CCCCC1,7,-6,11,45*,-4
O=C(CN(C(=O)CNC(=O)c1ccco1)c1ccc2c(c1)OCO2)NC1CCCCC1,-5,-30,29*,1,-1
N#Cc1ncc(C(F)(F)F)cc1Sc1ccc(N)cc1,16*,-5,7,16,3
Oc1c(C=Nc2cccc3cccnc23)sc2ccccc12,6,-4,4,133*[fluorescence artefact?],4
CCOC(=O)C1=C(C)OC(N)=C(C#N)C1c1c(C)nn(-c2ccc(C)cc2)c1Cl (configuration not stated),0,-30,33*,17,0
NS(=O)(=O)c1cc(C(=O)N2CCc3ccccc32)c(Cl)cc1Cl,2,-7,5,1,-1
COc1ccc(OCCCCOc2ccccc2Cl)cc1,4,1,2,21,-2
CCn1c(CSc2nccn2C)nc2cc(C(=O)O)ccc21,15*,-9,8,22,8
O=c1c2c(nc3cc(-c4ccc(F)cc4)[nH]n13)CCCC2,-2,2,-4,3,1
CCN(CC)c1ccc2cc(-c3nc4ccccc4n3C)c(=O)oc2c1,0,-6,5,132*[fluorescence artefact?],-3
Cc1cccc(NC(=O)CSc2nc3ccccc3c3nc(CCc4c(C)n[nH]c4C)nn23)c1,2,-1,3,-1,4
CCOC(=O)N1CCN(S(=O)(=O)N(C)C)CC1,4,-4,3,10,-5
O=C(c1ccc(Cl)cc1)c1cnc(-c2ccc(Cl)cc2)s1,-2,-40,41*,2,1
COC(=O)C1=NN(c2ccc(C)cc2)C2(S1)SC(C(C)=O)=C(C)N2c1ccccc1 (configuration not stated),-2,2,-1,37*,1
O=C(CSc1nc2ccc(S(=O)(=O)N3CCOCC3)cc2[nH]1)N1CCOCC1,-1,-36,34*,3,2
CSc1nc(SCC(N)=O)c2c3c(sc2n1)CN(C)CC3,-4,3,-6,14,16
Cc1ccc(NC(=O)CN2C(=O)S/C(=C\c3ccc(-c4cccc(C(=O)O)c4C)o3)C2=O)cc1,-2,-54,56*,7,-3
N#CC1=C(N)C(C#N)(C#N)C(c2ccc[nH]2)C2CCCC=C12 (configuration not stated),7,-8,4,63*,5
Cc1nc2n(n1)C(c1ccccc1)C1=C(CC(c3ccco3)CC1=O)N2 (configuration not stated),-1,11,-12,0,12
CCN1C(=O)CS/C1=C(\C#N)S(=O)(=O)c1ccccc1,-10,-2,2,37*,-1
CCC(=O)N1CCc2cc(S(=O)(=O)CCC(=O)NCCC3=CCCCC3)ccc21,-2,2,-4,-1,-3
CCOc1ccc(CCNC(=O)C2CCCN(c3nnc(-n4cccc4)s3)C2)cc1OCC (configuration not stated),-8,1,-3,2,-3
CCN(CC)c1ccc(/C=C/c2nc3ccccc3s2)cc1,2,4,0,123*[fluorescence artefact?],-5
COc1ccc(Cn2c(CCC(=O)NCc3ccco3)nc3cccnc32)cc1,3,-4,1,-2,-6

# Screens from PubChem BioAssay.
